Activity calls are given as the source filed them. The rule behind the calls is not given here.
What was measured:
MV4-11 = assay: Antiproliferative activity against human MV411 cells; type: functional, cell-based
A498 = assay: Antiproliferative activity against human A498 cells; type: functional, cell-based
A549 = assay: Potency index, ratio of bestatin IC50 to compound IC50 for human A549 cells; type: functional
[1] = Acute toxicity in Wistar rat assessed as mortaliity topically applied to shaved dorsal skin as single dose for 24 hrs measured for 14 days; settings: in vivo, topical or ocular
How it was run: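 Wistar rats, 5 males and 5 females; single 2000 mg/kg bw dermal application to shaved dorsal skin (about 41 cm2 per male, 31 cm2 per female) for 24 h. General and detailed clinical observations daily over a 14-day observation period, then animals euthanized; treated skin examined for pathological changes.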

[2] = Selectivity index, ratio of IC50 for mouse BALB/3T3 cells to IC50 for human CEM/C2 cells; type: toxicity; settings: BALB/3T3 cells versus CEM/C2 cells, read-out: Ratio IC50
HL-60 [3] = assay: Decrease in cyclin E expression in human HL60 cells at 1 ug/ml after 72 hrs by Western-blot analysis; type: functional, cell-based
How it was run: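 HL-60 (2 × 10^5 cells/mL) treated 72 h at 1 µg/mL with DMSO control, then lysed in RIPA buffer with protease/phosphatase inhibitors. 100 µg protein resolved on 4–20% gels and transferred to nitrocellulose. Probed with rabbit primary antibody, fluorescein-linked anti-rabbit secondary, then anti-fluorescein–alkaline phosphatase with ECF substrate; fluorescence scanned. Densitometry normalized to actin, reported as fold change versus control.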

[4] = Selectivity index, ratio of IC50 for mouse BALB/3T3 cells to IC50 for human LNCAP cells; type: toxicity; settings: BALB/3T3 cells versus LNCAP cells, read-out: Ratio IC50
HL-60 [5] = assay: Induction of apoptosis in human HL60 cells assessed as increase in late apoptotic cells at 3 ug/ml after 72 hrs by APC-Annexin V/propidium iodide staining based flow cytometry relative to control; type: functional, cell-based
How it was run: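 HL-60 (2 × 10^5 cells/mL, seeded 24 h before) treated 72 h at 3 µg/mL alongside a DMSO control. Cells suspended in APC-Annexin V in HEPES binding buffer pH 7.4 with 1.8 mM CaCl2, 15 min dark at rt, then PI at 0.1 mg/mL final. Flow cytometry: PI+/Annexin+ counted as late apoptotic/necrotic. Three experiments, mean ± SD, p≤0.05 versus control.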

[6] = Selectivity index, ratio of IC50 for mouse BALB/3T3 cells to IC50 for human LoVo cells; type: toxicity; settings: BALB/3T3 cells versus LoVo cells, read-out: Ratio IC50

For `CCOC(=O)C1(C(=O)OCC)Cc2cc(OCc3ccccc3)cc(OCc3ccccc3)c2C=N1`, the IC50 (MV4-11) was 64.4 µM, the IC50 (A498) was 13.3 µM and the “Ratio IC50” value (A549) was 18. For the same compound, the LD50 at 14 days [1] was greater than 2000 mg/kg, the selectivity ratio [2] was 89.7 and the Activity (HL-60 [3]) was “Active”. For the same compound, the selectivity ratio [4] was 10.9, the Activity (HL-60 [5]) was “Active” and the selectivity ratio [6] was 32.6.
